Measured values from ChEMBL document CHEMBL3526143, “Pulmonary metabolism of resveratrol: in vitro and in vivo evidence” (Drug Metab Dispos, 2013).

Key:
[1] = Drug level in human lung microsomes treated with trans-resveratrol at 0.5 mM measured at 60 mins; assay type: ADME; conditions: 1 h, 500 µM
Summary of the method: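 Pooled human lung microsomes at 0.1, 0.5 and 2.5 mg/ml final, with 0.5 mM substrate in 2% final HP-β-CD, are incubated with UDPGA cofactor for 60 min. Glucuronide is quantified by LC-MS/MS, with an LOQ of 10 ng/ml.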

[2] = Plasma protein binding in mouse at 20 uM by equilibrium dialysis method; assay type: ADME, cell-free; conditions: read-out: PPB (converted)
Summary of the method: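 Equilibrium dialysis uses 5K MWCO membranes on a rotator at 37°C under 10% CO2. Thawed mouse plasma is adjusted to pH 7.4, and each analyte is tested at 20 µM; n = 3.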

[3] = Partial substrate inhibition in mouse lung S9 fractions treated with trans-resveratrol preincubated for 3 mins followed by UDPGA addition measured after 60 mins by Eadie-Hofstee plot analysis; assay type: ADME
Summary of the method: (§1)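 Pooled mouse lung S9 (0.5 mg/ml final) is incubated with substrate at 0.01 µM–5 mM in 2% final HP-β-CD, alamethicin 10 µg/ml, 5 mM MgCl2 and Tris-HCl 100 mM pH 7.4 at 37°C. The reaction is started with 5 mM UDPGA and stopped at 60 min with ascorbic acid and cold methanol. Triplicates are run, with a control lacking UDPGA. Data are screened on Eadie-Hofstee plots and fitted by nonlinear regression to a partial substrate inhibition model.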

[4] = Partial substrate inhibition in mouse lung S9 fractions treated with trans-resveratrol preincubated for 3 mins followed by PAPS addition measured after 60 mins by Eadie-Hofstee plot analysis; assay type: ADME
Summary of the method: (§2)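 Sulfation uses pooled lung S9 (mouse 1 mg/ml, human 0.5 mg/ml final) with substrate at 0.01 µM–5 mM in 2% HP-β-CD, 5 mM MgCl2 and 10 mM potassium phosphate pH 6.5 at 37°C. After 3 min preincubation, 1 mM PAPS is added for 60 min, and the reaction is stopped with ascorbic acid and cold methanol. Triplicates are run, with a control lacking PAPS. Kinetics are fitted by nonlinear regression (partial substrate inhibition) after Eadie-Hofstee inspection.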

[5] = Partial substrate inhibition in human lung S9 fractions treated with trans-resveratrol preincubated for 3 mins followed by PAPS addition measured after 60 mins by Eadie-Hofstee plot analysis; assay type: ADME; summary of the method: as §2
[6] = AUC (0 to infinity) in C57BL/6 mouse at 15 mg/kg, iv; assay type: ADME, organism-based; design: time infinity, dose 15 mg/kg, route intravenous; conditions: plasma
Summary of the method: (§3)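 Male C57BL/6 mice, 20–25 g, given a single IV dose of 15 mg/kg in 20% HP-β-CD in saline. Blood (20 µl) is drawn serially through a carotid artery cannula at 2.5–600 min, and plasma is assayed by LC-MS/MS. Noncompartmental analysis gives AUC by the linear trapezoidal rule, CL = dose/AUC0-inf, Vss = CL × MRT0-inf and t1/2 = 0.693/λ; n = 5.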

[7] = Bioavailability in C57BL/6 mouse at 15 mg/kg, iv; assay type: ADME, organism-based; conditions: in vivo
[8] = Drug metabolism in mouse lung S9 fractions assessed as trans-resveratrol-3-sulfate formation preincubated for 3 mins followed by PAPS addition measured after 60 mins by Eadie-Hofstee plot analysis; assay type: ADME, tissue-based; conditions: s9, 1 h; summary of the method: as §2
[9] = Terminal half life in C57BL/6 mouse at 15 mg/kg, iv; assay type: ADME, organism-based; design: dose 15 mg/kg, route intravenous; conditions: in vivo, read-out: beta t1/2; summary of the method: as §3
[10] = Drug metabolism in human lung S9 fractions assessed as trans-resveratrol-3-sulfate formation preincubated for 3 mins followed by PAPS addition measured after 60 mins by Eadie-Hofstee plot analysis; assay type: ADME, tissue-based; conditions: s9, 1 h; summary of the method: as §2
[11] = Drug metabolism in mouse lung S9 fractions assessed as trans-resveratrol-3-O-glucuronide formation preincubated for 3 mins followed by UDPGA addition measured after 60 mins by Eadie-Hofstee plot analysis; assay type: ADME, tissue-based; conditions: s9, 1 h; summary of the method: as §1
[12] = Volume of distribution at steady state in C57BL/6 mouse at 15 mg/kg, iv; assay type: ADME, organism-based; design: dose 15 mg/kg, route intravenous; conditions: in vivo, read-out: Vdss; summary of the method: as §3
[13] = Clearance in C57BL/6 mouse at 15 mg/kg, iv; assay type: ADME, organism-based; design: dose 15 mg/kg, route intravenous; conditions: in vivo; summary of the method: as §3

| Drug metabolism [1] [ng/mL] | fraction unbound at 20 µM [2] | Ki [3] [mM] | Ki [4] [mM] | Ki [5] [mM] | AUC(0-inf) [6] [µM·h] | bioavailability [7] [%] | Km [8] [µM] | Vmax [8] [pmol/min/mg] | half-life [9] [h] | Km [10] [µM] | Vmax [10] [pmol/min/mg] | Km [11] [µM] | Vmax [11] [pmol/min/mg] | Vd [12] [L/kg] | clearance [13] [mL/min/kg] | Structure (SMILES) |
| --- | --- | --- | --- | --- | --- | --- | --- | --- | --- | --- | --- | --- | --- | --- | --- | --- |
| < 10 | 0.333 | 6.63 |  |  |  |  |  |  |  |  |  |  |  |  |  | O=C(O)[C@H]1O[C@@H](Oc2cc(O)cc(/C=C/c3ccc(O)cc3)c2)[C@H](O)[C@@H](O)[C@@H]1O |
|  | 0.128 |  | 2.02 | 23.2 |  |  |  |  |  |  |  |  |  |  |  | O=S(=O)(O)Oc1cc(O)cc(/C=C/c2ccc(O)cc2)c1 |
|  | 0.0805 |  |  |  | 4.92 | 49.9 | 2.69 | 7.05 | 1.69 | 4.45 | 16.15 | 7.34 | 324.4 | 34.9 | 280 | Oc1ccc(/C=C/c2cc(O)cc(O)c2)cc1 [RESVERATROL] |
